Here are results for one compound from ChEMBL document CHEMBL4261600 (Eur J Med Chem, 2018).

pIC50: −log10 of the molar value. Calls of active or inactive are those of the source.

For one data set, the target named is CDK7/Cyclin H/MNAT1 (Homo sapiens, UniProt P50613). Nature of the data set: Inhibition of recombinant full length His-tagged human CDK7/cyclin H/MNAT1 expressed in baculovirus expression system.
Data set [1] deals with Mycobacterium tuberculosis. Description: Binding affinity to wild-type Mycobacterium tuberculosis partial length PKNB (M1 to G279 residues) expressed in mammalian expression system assessed as remaining unbound target protein level at 1000 nM by Kinomescan method relative to control. Summed up:
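KINOMEscan competition binding panel run at 1 μM inhibitor; binding reported as percent of DMSO control (remaining target bound versus vehicle).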

The target in data set [2] is Wee1-like protein kinase 2 (Homo sapiens) (UniProt P0C1S8). Nature of the data set: Binding affinity to wild-type human partial length WEE2 (M204 to K492 residues) expressed in bacterial expression system assessed as remaining unbound target protein level at 1000 nM by Kinomescan method relative to control.
Data set [3] in a line: Cmax in Sprague-Dawley rat at 20 mg/kg, po by LC-MS/MS analysis. The following applies: in vivo. Also on record: dose 20 mg/kg, route oral. In kind it is ADME, organism-based.
The target in data set [4] is MAP kinase-interacting serine/threonine-protein kinase 2 (Homo sapiens) (UniProt Q9HBH9). Nature of the data set: Binding affinity to wild-type human partial length MKNK2 (G63 to S388 residues) expressed in mammalian expression system assessed as remaining unbound target protein level at 1000 nM by Kinomescan method relative to control.
The subject of data set [5] is Mast/stem cell growth factor receptor Kit (Homo sapiens), P10721 [D816V]. Nature of the data set: Binding affinity to human partial length KIT D816V mutant (I571 to D952 residues) expressed in bacterial expression system assessed as remaining unbound target protein level at 1000 nM by Kinomescan method relative to control. In a few lines:
(§1)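 KINOMEscan competition-binding profiling across the panel of 468 kinases and mutants, with inhibitor tested at 1 μM. Binding is expressed as percent of control, with DMSO as the reference control.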

The target in data set [6] is Serine/threonine-protein kinase NLK (Homo sapiens) (UniProt Q9UBE8). Description: Binding affinity to wild-type human full length NLK (M13 to E527 residues) expressed in bacterial expression system assessed as remaining unbound target protein level at 1000 nM by Kinomescan method relative to control. In a few lines: (§2)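 Single-point competition binding screen across a panel of 468 kinases and mutants, with the inhibitor at 1 μM. Binding is read out as percent of a DMSO control, and targets below 1 percent control were classed as strong binders.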

The target of data set [7] is Bone morphogenetic protein receptor type-1A (Homo sapiens) (UniProt P36894). Description: Binding affinity to wild-type human partial length BMPR1A (Q214 to I532 residues) expressed in bacterial expression system assessed as remaining unbound target protein level at 1000 nM by Kinomescan method relative to control. Summed up:
(§3)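 Profiled in a KINOMEscan binding panel with the inhibitor at a single concentration of 1 μM. Binding to each kinase was read out as percent of control, relative to a DMSO control. Strong binders were defined as those with a percent control value below 1.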

Data set [8] deals with Serine/threonine-protein kinase PAK 4 (Homo sapiens) (UniProt O96013). Nature of the data set: Binding affinity to wild-type human partial length PAK4 (Q144 to R438 residues) expressed in bacterial expression system assessed as remaining unbound target protein level at 1000 nM by Kinomescan method relative to control. In a few lines:
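KINOMEscan binding panel of 468 kinases/mutants. Inhibitor was tested at a single concentration of 1 μM. Binding is reported as percent of control, defined relative to a DMSO control.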

The subject of a further data set is HL-60. Nature of the data set: Induction of apoptosis in human HL60 cells assessed as decrease in XIAP level up to 3 uM after 2 hrs by immunoblotting analysis. Type of data set: functional, cell-based.
For data set [9], the system named is Phosphatidylinositol 4,5-bisphosphate 3-kinase catalytic subunit alpha isoform (Homo sapiens), P42336 [H1047L]. Nature of the data set: Binding affinity to human partial length PIK3CA H1047L mutant (R108 to N1068 residues) expressed in mammalian expression system assessed as remaining unbound target protein level at 1000 nM by Kinomescan method relative to control. Summed up:
as §1

Data set [10] has as its target Serine/threonine-protein kinase SIK3 (Homo sapiens) (UniProt Q9Y2K2). Nature of the data set: Binding affinity to wild-type human partial length QSK (A90 to L395 residues) expressed in mammalian expression system assessed as remaining unbound target protein level at 1000 nM by Kinomescan method relative to control.
Data set [11] concerns the target LIM domain kinase 2 (Homo sapiens) (UniProt P53671). Description: Binding affinity to wild-type human full length LIMK2 (M1 to P638 residues) expressed in bacterial expression system assessed as remaining unbound target protein level at 1000 nM by Kinomescan method relative to control. Summed up:
as §2

A short description of data set [12]: Cmax in mouse at 3 mg/kg, iv by LC-MS/MS analysis. Set-up: dose 3 mg/kg, route intravenous. Type of data set: ADME, organism-based. The settings on record: in vivo.
In data set [13] the target is Proto-oncogene tyrosine-protein kinase ROS (Homo sapiens) (UniProt P08922). Nature of the data set: Binding affinity to wild-type human partial length ROS1 (A1921 to N2240 residues) expressed in bacterial expression system assessed as remaining unbound target protein level at 1000 nM by Kinomescan method relative to control.
Data set [14] concerns the target Calcium/calmodulin-dependent protein kinase kinase 2 (Homo sapiens) (UniProt Q96RR4). Nature of the data set: Binding affinity to wild-type human partial length CAMKK2 (D65 to V471 residues) expressed in bacterial expression system assessed as remaining unbound target protein level at 1000 nM by Kinomescan method relative to control. Summed up: as §3
The target of data set [15] is Cyclin-G-associated kinase (Homo sapiens) (UniProt O14976). Description: Binding affinity to wild-type human partial length GAK (G13 to Y338 residues) expressed in bacterial expression system assessed as remaining unbound target protein level at 1000 nM by Kinomescan method relative to control.
In data set [16] the target is MAP kinase-interacting serine/threonine-protein kinase 1 (Homo sapiens) (UniProt Q9BUB5). Description: Binding affinity to wild-type human full length MKNK1 (M1 to L424 residues) expressed in mammalian expression system assessed as remaining unbound target protein level at 1000 nM by Kinomescan method relative to control. Summed up: as §2
MAP kinase-interacting serine/threonine-protein kinase 1 (Homo sapiens), sequence (Q9BUB5 whole entry, looked up, the tested form may be a part): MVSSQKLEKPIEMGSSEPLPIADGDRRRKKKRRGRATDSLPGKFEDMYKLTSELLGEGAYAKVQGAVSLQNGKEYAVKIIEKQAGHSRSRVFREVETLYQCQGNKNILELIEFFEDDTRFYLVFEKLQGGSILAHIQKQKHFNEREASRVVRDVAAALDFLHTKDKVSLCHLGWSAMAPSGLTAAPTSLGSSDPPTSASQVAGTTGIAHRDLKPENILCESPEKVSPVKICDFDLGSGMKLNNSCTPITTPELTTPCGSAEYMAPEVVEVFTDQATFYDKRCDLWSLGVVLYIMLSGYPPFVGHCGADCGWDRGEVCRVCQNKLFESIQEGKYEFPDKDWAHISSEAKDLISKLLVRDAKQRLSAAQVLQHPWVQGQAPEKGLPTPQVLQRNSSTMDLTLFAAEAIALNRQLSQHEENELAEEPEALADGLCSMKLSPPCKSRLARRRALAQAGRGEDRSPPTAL
Data set [17] has as its target RAF proto-oncogene serine/threonine-protein kinase (Homo sapiens) (UniProt P04049). Nature of the data set: Binding affinity to wild-type human partial length RAF1 (I330 to T640 residues) expressed in bacterial expression system assessed as remaining unbound target protein level at 1000 nM by Kinomescan method relative to control.
Data set [18] relates to Fibroblast growth factor receptor 3 (Homo sapiens), P22607 [G697C]. Nature of the data set: Binding affinity to human partial length FGFR3 G697C mutant (R442 to S771 residues) expressed in bacterial expression system assessed as remaining unbound target protein level at 1000 nM by Kinomescan method relative to control. Summed up: as §1
Fibroblast growth factor receptor 3 (Homo sapiens), P22607 [G697C], sequence (P22607 whole entry G697C, the tested form may be a part): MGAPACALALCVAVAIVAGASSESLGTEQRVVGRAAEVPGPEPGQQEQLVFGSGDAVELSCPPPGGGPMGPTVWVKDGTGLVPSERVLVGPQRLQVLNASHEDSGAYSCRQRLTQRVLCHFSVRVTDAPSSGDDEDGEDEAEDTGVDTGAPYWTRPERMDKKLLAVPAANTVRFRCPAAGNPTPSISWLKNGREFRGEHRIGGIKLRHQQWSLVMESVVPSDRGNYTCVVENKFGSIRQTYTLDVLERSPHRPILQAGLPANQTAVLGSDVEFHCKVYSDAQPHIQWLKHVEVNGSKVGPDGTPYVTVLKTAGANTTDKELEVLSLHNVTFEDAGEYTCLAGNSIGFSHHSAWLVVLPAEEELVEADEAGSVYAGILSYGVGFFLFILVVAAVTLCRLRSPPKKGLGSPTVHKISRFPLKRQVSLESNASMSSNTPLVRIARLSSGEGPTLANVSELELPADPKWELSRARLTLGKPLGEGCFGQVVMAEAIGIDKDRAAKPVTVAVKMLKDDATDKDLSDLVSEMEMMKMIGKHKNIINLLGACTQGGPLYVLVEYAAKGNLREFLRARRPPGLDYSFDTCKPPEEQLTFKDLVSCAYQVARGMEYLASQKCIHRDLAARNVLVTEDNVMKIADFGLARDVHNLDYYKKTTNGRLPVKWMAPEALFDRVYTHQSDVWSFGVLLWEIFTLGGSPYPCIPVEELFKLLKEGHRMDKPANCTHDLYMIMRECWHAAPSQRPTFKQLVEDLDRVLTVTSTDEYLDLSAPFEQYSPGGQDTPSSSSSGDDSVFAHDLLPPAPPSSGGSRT
Data set [19] concerns the target Serine/threonine-protein kinase Sgk3 (Homo sapiens) (UniProt Q96BR1). Nature of the data set: Binding affinity to wild-type human partial length SGK3 (M119 to L496 residues) expressed in mammalian expression system assessed as remaining unbound target protein level at 1000 nM by Kinomescan method relative to control.

Mast/stem cell growth factor receptor Kit (Homo sapiens), P10721 [D816V], sequence (P10721 whole entry D816V, the tested form may be a part): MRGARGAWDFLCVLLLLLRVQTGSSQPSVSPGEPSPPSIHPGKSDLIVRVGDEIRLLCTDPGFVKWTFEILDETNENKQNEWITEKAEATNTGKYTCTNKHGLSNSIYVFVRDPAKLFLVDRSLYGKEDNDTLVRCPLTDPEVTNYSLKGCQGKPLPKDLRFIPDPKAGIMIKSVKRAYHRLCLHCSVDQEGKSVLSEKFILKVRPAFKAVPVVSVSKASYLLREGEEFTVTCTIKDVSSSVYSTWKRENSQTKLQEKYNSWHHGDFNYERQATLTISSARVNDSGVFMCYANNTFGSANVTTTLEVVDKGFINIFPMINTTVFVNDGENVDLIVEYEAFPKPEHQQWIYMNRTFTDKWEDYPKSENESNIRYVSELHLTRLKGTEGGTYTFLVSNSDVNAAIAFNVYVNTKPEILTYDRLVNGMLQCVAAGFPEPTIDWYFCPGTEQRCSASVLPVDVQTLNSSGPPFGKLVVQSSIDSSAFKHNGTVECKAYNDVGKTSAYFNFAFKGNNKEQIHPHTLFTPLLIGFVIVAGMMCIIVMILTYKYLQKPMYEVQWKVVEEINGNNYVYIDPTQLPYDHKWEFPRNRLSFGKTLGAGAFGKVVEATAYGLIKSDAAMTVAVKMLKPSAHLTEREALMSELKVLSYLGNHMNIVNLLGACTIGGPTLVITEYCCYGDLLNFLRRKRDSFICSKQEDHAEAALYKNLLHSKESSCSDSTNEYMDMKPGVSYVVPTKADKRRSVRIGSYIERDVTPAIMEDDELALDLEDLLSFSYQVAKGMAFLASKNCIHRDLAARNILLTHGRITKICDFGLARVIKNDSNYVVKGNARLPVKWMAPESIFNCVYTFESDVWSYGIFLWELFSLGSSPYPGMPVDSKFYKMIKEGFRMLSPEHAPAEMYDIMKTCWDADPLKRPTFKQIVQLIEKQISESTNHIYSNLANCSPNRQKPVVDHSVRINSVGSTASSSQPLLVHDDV
RAF proto-oncogene serine/threonine-protein kinase (Homo sapiens), sequence (P04049 whole entry, the tested form may be a part): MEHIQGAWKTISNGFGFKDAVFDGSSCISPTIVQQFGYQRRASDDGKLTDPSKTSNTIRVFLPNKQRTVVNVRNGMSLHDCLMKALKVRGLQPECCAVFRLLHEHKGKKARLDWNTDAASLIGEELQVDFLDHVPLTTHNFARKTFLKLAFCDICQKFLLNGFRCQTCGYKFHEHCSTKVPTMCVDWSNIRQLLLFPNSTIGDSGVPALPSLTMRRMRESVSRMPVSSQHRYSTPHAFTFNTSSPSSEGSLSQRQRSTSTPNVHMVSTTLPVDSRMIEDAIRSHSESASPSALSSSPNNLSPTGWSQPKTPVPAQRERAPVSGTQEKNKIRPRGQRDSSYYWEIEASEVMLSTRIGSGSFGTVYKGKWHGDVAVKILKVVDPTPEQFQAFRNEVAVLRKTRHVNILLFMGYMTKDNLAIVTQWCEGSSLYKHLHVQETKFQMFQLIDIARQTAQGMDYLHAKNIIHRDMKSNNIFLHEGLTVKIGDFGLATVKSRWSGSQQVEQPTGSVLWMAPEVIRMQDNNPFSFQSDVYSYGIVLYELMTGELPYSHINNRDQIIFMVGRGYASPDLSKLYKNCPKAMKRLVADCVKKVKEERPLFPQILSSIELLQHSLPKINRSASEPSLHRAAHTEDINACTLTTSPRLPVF
Serine/threonine-protein kinase Sgk3 (Homo sapiens), sequence (Q96BR1 whole entry, the tested form may be a part): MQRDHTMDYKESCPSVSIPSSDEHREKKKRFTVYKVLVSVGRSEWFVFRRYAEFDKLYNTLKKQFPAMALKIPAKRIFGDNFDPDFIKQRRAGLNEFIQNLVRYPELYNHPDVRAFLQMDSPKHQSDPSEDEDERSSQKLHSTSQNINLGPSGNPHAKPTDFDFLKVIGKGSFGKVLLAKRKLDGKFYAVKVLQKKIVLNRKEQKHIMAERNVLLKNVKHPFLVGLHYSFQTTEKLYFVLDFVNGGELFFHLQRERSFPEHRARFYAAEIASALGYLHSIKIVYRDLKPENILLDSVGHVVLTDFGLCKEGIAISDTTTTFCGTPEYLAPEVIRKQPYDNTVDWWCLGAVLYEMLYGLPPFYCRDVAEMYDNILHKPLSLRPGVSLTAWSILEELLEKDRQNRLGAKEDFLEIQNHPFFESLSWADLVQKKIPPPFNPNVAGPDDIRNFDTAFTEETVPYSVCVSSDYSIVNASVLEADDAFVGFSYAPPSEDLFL
Phosphatidylinositol 4,5-bisphosphate 3-kinase catalytic subunit alpha isoform (Homo sapiens), P42336 [H1047L], sequence (P42336 whole entry H1047L, the tested form may be a part, canonical isoform): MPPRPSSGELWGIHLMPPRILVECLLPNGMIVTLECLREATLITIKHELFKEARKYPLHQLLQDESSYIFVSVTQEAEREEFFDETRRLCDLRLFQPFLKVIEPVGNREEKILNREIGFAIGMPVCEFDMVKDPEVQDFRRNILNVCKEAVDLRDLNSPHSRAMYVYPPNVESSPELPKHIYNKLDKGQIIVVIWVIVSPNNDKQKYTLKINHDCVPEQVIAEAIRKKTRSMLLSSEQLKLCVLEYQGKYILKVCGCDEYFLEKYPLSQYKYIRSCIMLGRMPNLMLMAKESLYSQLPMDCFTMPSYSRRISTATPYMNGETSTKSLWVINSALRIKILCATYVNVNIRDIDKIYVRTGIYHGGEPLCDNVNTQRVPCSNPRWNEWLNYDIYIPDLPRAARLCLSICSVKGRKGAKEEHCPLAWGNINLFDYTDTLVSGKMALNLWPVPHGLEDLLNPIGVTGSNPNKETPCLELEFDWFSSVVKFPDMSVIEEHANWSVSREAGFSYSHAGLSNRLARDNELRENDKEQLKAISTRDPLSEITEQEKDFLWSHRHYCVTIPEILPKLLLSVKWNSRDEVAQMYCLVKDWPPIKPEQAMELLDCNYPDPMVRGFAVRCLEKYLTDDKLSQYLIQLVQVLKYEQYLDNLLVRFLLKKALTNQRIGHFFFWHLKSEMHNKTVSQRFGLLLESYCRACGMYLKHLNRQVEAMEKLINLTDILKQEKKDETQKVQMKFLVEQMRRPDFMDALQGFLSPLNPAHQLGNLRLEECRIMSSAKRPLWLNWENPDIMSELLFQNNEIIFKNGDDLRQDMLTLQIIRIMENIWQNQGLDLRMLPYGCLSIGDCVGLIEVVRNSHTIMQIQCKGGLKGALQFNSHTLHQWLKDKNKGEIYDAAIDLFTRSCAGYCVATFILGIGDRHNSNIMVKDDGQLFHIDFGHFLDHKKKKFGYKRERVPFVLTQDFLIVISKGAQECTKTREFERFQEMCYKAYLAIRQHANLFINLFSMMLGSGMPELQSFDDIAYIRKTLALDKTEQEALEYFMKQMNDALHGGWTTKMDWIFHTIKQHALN
Calcium/calmodulin-dependent protein kinase kinase 2 (Homo sapiens), sequence (Q96RR4 2-588 limits assumed): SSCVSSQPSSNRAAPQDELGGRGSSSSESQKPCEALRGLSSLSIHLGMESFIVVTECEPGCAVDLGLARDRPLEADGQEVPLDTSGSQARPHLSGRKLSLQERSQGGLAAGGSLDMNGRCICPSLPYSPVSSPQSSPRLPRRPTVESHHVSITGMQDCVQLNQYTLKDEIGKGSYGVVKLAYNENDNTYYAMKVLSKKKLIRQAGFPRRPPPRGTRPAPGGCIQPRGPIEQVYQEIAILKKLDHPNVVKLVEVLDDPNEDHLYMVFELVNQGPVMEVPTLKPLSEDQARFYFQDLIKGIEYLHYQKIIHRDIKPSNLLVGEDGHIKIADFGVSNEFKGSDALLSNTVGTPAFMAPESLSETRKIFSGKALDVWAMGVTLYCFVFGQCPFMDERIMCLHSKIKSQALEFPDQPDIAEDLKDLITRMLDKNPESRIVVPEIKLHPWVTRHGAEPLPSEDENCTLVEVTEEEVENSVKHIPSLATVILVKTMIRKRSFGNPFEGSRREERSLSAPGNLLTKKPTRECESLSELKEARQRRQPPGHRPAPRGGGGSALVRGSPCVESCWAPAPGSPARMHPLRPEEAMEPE

With `COCCN[C@H]1CC[C@H](Nc2cc(-c3csc(NCC4(C#N)CCOCC4)n3)c(Cl)cn2)CC1`, the pIC50 – broadly, the negative decadic logarithm of the IC50, by convention in mol/L – at CDK7/Cyclin H/MNAT1 is 5.76. For the same compound, the Activity in data set [1] is 84%; in data set [2], 100%; in [4] it was 97%; in data set [5] it was 87%; in data set [6], 100%; in data set [7], 98%. Further, the Activity was 91% in [8]; 100% in [9]; 79% in [10]; 76% in [11]; 81% in data set [13]; 100% in [14]. Besides, the Activity came to 100% in [15]; 100% in data set [16]; 100% in [17]; 60% in data set [18]; 100% in [19]. In addition, the Cmax – broadly, the peak of the concentration-time curve – in data set [3] is 329 ng/mL; in data set [12], 573 ng/mL. Moreover, the outcome in the data set on HL-60 was inactive.
